# Screens (PubChem)
# hERG rescue = hERG rescue from dofetilide block, primary screen, cell-based, CHO-hERG, FluxOR thallium flux, dofetilide IC70; Voltage-gated inwardly rectifying potassium channel KCNH2 (Homo sapiens), Q12809; dofetilide IC70 present; activation (rescue from dofetilide block), less the hit threshold, % at 10 µM; hit rate 0.51% among 310,000; AID 1511, 2009;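 active = activation above the mean of controls blocked by dofetilide plus 5 SD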;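 also: thallium influx through hERG after potassium depolarization seen as dye fluorescence rise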
# KCNQ1 act = potentiators or activators of KCNQ1 channel, primary screen, cell-based, thallium flux, high-throughput; Potassium voltage-gated channel subfamily KQT member 1 (Homo sapiens), P51787; CHO-K1 KCNQ1, thallium flux FluxOR fluorescence; hits give high values; B-score at 10 µM; hit rate 0.35% among 310,000;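 active = fluorescence ratio B-score, a plate-corrected score, at least three library SD, with initial intensity B-score within 5 SD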
#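 Medium – assay buffer, equal DMSO in all wells · Material – CHO-K1 cell line with stable KCNQ1 potassium channel expression · Signal – kinetic FluxOR thallium fluorescence, 10-s 1-Hz baseline, 110-s post-stimulus read · Compound – single concentration per compound, DMSO matched to controls · Schedule – 37 °C overnight plating, 90-min dark dye load, 20-min compound pretreatment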
# KCNK9 inh = KCNK9 potassium channel inhibitors, primary screen, HEK293 cells, thallium flux; Potassium channel subfamily K member 9 (Homo sapiens), Q9NPC2; FluxOR thallium flux fluorescence; hits give low values; B-score at 10 µM; hit rate 1.2% among 310,000;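 active = ratio B-score over 3 SD below the library mean, with starting fluorescence within 5 SD of its mean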;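 also: negative B-score means less thallium flux so channel inhibition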
# KCNQ1 block = inhibitors of human KCNQ1 channel, primary screen, cell-based, thallium flux, high-throughput; CHO-K1 KCNQ1, FluxOR thallium flux fluorescence; hits give high values; B-score at 10 µM; AID 2642, 2010; hit rate 1.3% among 310,000; Potassium voltage-gated channel subfamily KQT member 1 (Homo sapiens), P51787;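 active = compounds whose thallium flux B-score, printed positive for inhibition, exceeds three library SD while starting fluorescence stays within three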;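 also: channel opened by potassium depolarization with thallium stimulus after 20 min compound exposure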
# KCNK3 block = human KCNK3 channel inhibitors, primary screen, CHO cells, FluxOR thallium flux, B-score; Potassium channel subfamily K member 3 (Homo sapiens), O14649; FluxOR fluorescence; hits give low values; B-score at 10 µM; hit rate 0.84% among 340,000; AID 602410, 2012;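 active = B-score under library mean minus 4 SD, starting fluorescence ratio at most library mean plus 5 SD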;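 also: more negative B-score means stronger inhibition of thallium flux through KCNK3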
# KCNK9 block conf = KCNK9 potassium channel inhibitors, confirmation, HEK293 cells, thallium flux, duplicate; FluxOR thallium flux fluorescence; shares compounds with KCNK9 inh; inhibition, % at 10 µM; hit rate 43% among 4,900; AID 492992, 2010;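 active = thallium signal inhibited by more than 5 SD of the compound-free buffer control wells, on both duplicate plates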;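 also: 0% = assay buffer control wells without compound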
# Kir21 sel = mouse Kir2.1 channel inhibition, confirmation, selectivity assay for KCNK9 modulator project, cell-based, HEK293, thallium flux; shares compounds with KCNK9 inh; Kir2.1 cells, FluxOR thallium flux fluorescence; inhibition, % at 10 µM; hit rate 4% among 4,900; AID 492993, 2010;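 active = thallium signal drop more than 5 SD beyond the mean of the no-compound control wells, seen in both duplicate plates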;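 also: signal is fluorescence rise after thallium addition divided by baseline fluorescence; plate controls were assay buffer only for no effect and full block by chlorpromazine control for full effect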
# HEK293 Tl ctr = thallium flux in non-induced HEK293 cells, confirmation, counter-screen for KCNK9 inhibitor project, cell-based, second counter screen, non-induced KCNK9-HEK293; shares compounds with KCNK9 inh; FluxOR thallium flux; inhibition, % at 10 µM; hit rate 40% among 4,900; AID 492997, 2010;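 active = thallium signal drop beyond 5 SD of the untreated control mean, on both duplicate plates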;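 also: plate controls were buffer only IC0 wells for no effect and SID17386958 at its maximal inhibitory level for full effect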
# KCNK3 inh conf = retest of human KCNK3 channel inhibitors, confirmation, CHO cells, FluxOR thallium flux, triplicate. shares compounds with KCNK3 block. FluxOR fluorescence; 0% buffer, 100% carvedilol maximal block. ratio percent of control, % at 10 µM. hit rate 99% among 2,400. AID 651638, 2012;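 active = ratio percent of control, averaged over triplicates, above buffer control mean plus 5 SD, cut at about 64% in these data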;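 also: ratio is the fluorescence rise from min to max over baseline after thallium stimulus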
# KCNK3 uninduced = thallium flux inhibition in non-induced cells, primary screen, counter-screen for KCNK3 inhibitor project, cell-based, non-induced KCNK3 line, FluxOR thallium, triplicate; thallium flux ratio (lower = more inhibition) at 10 µM; hit rate 40% among 2,400; non-induced KCNK3 parental cells; hits give low values; shares compounds with KCNK3 block;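 active = thallium flux ratio, averaged over three wells, more than 5 SD below the buffer control mean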;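 also: host cells are CHO cells without KCNK3 induction; ratio is peak minus trough fluorescence over baseline then normalized to buffer controls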
# Numbers without * were called inactive; i = inactive; . = not tested or not shown. Only some compounds are listed: those with a hit (about 3.1% of all), similar ones and a draw of the others.
SMILES,hERG rescue,KCNQ1 act,KCNK9 inh,KCNQ1 block,KCNK3 block,KCNK9 block conf,Kir21 sel,HEK293 Tl ctr,KCNK3 inh conf,KCNK3 uninduced
O=C(Nc1cccc(-c2cn3cccnc3n2)c1)c1ccc(Br)o1,-13,i,-8.7*,i,-9.6*,40%*,i,i,95*,i
Cc1cccc(C)c1NC(=O)c1sccc1SCc1cccc(C(F)(F)F)c1,-9,i,-14*,i,-9.4*,56%*,49%*,45%*,101*,0.16*
N#Cc1c(Sc2ncc(C(F)(F)F)cc2Cl)nsc1C/C=N\OCc1ccccc1Br,-15,i,i,i,i,i,i,i,.,.
Cc1ccc(NC(=O)CN(Cc2ccco2)Cc2ccccc2O)cc1C,-13,i,-15*,6*,-12*,72%*,i,42%*,134*,0.15*
CCN1CC2=C(OC(N)=C(C#N)C2c2ccccc2)/C(=C\c2ccccc2)C1 (centres undefined),-21,i,-8.8*,i,-8.9*,29%*,i,26%*,105*,i
COc1ccc(O)c(/C=N/Nc2nc(C)cc(-c3ccccc3)n2)c1,-13,i,-15*,i,-10*,51%*,i,23%*,120*,0.14*
Cc1cccn2cc(-c3cccc(NC(=O)c4cccs4)c3)nc12,-25,i,-10*,i,-12*,40%*,i,i,121*,i
COc1cccc(C=NNC(=S)NN=Cc2cccc(OC)c2OC)c1OC,.,.,.,.,i,.,.,.,.,.
C#CCOCCOCCOCCNc1nc(N2CCN(C(=O)[C@H](CCCN=C(N)N)n3cc(C(N)[C@@H](C)CC)nn3)CC2)nc(N2CCN(C(=O)[C@H](CCC(=O)O)n3cc([C@@H](N)CO)nn3)CC2)n1 (some centres undefined),.,.,.,.,i,.,.,.,.,.
CCCCCCCC(=O)NNC(=O)c1c(O)c2ccccc2n(CCC)c1=O,-7,i,i,i,i,i,i,i,.,.
O=C(COC(=O)c1ccccc1NC(=O)c1ccccc1)c1ccc([N+](=O)[O-])cc1,-7,i,-14*,i,-9.6*,73%*,i,34%*,104*,i
CCOC(=O)C1(CCc2ccccc2)CCN(Cc2ccn[nH]2)CC1,-2,i,i,i,i,.,.,.,.,.
CN(c1ccccc1)S(=O)(=O)c1cccc(NC(=O)CN2CCCc3ccccc32)c1,-8,i,-11*,i,-9.8*,50%*,i,24%*,113*,i
COc1cccc(OCCOCCOc2ccc(C)cc2[N+](=O)[O-])c1,-10,i,i,i,i,i,i,i,.,.
CCOc1ccccc1OCCOCCOc1ccccc1[N+](=O)[O-],-13,i,i,i,i,i,i,i,.,.
O=C(NCc1ccncc1)c1cccc(S(=O)(=O)Nc2ccc(F)cc2)c1,.,.,.,.,i,.,.,.,.,.
O=C(Nc1ccc(O)c(-c2nc3ccccc3o2)c1)C1(c2ccccc2)CCCC1,-14,i,-12*,i,-9.6*,40%*,i,i,100*,i
COc1ccc(S(=O)(=O)N2CCOCC2)cc1C(=O)NC1CCCCCC1,.,.,.,.,i,.,.,.,.,.
COC(=O)c1cc2sccc2n1Cc1nc(-c2cccc(Cl)c2)oc1C,-1,i,-8.5*,i,-8.7*,28%*,i,30%*,93*,i
